These results are taken from ChEMBL document CHEMBL3112528 (ACS Med Chem Lett, 2014).

A word on the bioavailability: it is dose-corrected exposure relative to a reference, in per cent. A lower bioavailability goes with poor availability. Broadly, the half-life is the time needed for the level to fall by half in the phase considered. Low values mean rapid decline, high ones slow decline.

Bounds are passed on as bounds.

Data set [1] is described as follows: Oral bioavailability in dog at 1 mg/kg. Format: ADME, organism-based, Canis lupus familiaris. Particulars: in vivo.
Data set [2] in a line: Oral bioavailability in rat at 1 mg/kg. Format: ADME, organism-based. The following applies: in vivo. Put shortly: (§1)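 Rats (n = 3) given 0.5 mg/kg intravenously and 1.0 mg/kg orally; values reported as mean ± spread over 3 animals.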
Data set [3] can be described thus: Clearance in rat at 0.5 mg/kg, iv and 1 mg/kg, po. Format: ADME, organism-based. Particulars: in vivo. Put shortly: as §1
Data set [4] in a line: Half life in dog at 0.2 mg/kg, iv and 1 mg/kg, po. Format: ADME, organism-based, Canis lupus familiaris. The following applies: in vivo.
The nature of data set [5]: Volume of distribution at steady state in dog at 0.2 mg/kg, iv and 1 mg/kg, po. Format: ADME, organism-based, Canis lupus familiaris. Particulars: in vivo, read-out: Vdss.
Data set [6] can be described thus: Clearance in dog at 0.2 mg/kg, iv and 1 mg/kg, po. Format: ADME, organism-based, Canis lupus familiaris. Particulars: in vivo.
The nature of data set [7]: Half life in rat at 0.5 mg/kg, iv and 1 mg/kg, po. Particulars: in vivo. Format: ADME, organism-based. Put shortly:
as §1

Data set [8] is described as follows: Volume of distribution at steady state in rat at 0.5 mg/kg, iv and 1 mg/kg, po. Format: ADME, organism-based. Particulars: in vivo, read-out: Vdss. Put shortly:
as §1

Data set [9] in a line: Half life in dog at 0.2 mg/kg, iv. Format: ADME, organism-based, Canis lupus familiaris. Set-up: dose 0.2 mg/kg, route intravenous. Particulars: in vivo.
A short description of data set [10]: Volume of distribution at steady state in dog at 0.2 mg/kg, iv. Format: ADME, organism-based, Canis lupus familiaris. Also noted: dose 0.2 mg/kg, route intravenous. The following applies: in vivo, read-out: Vdss.
Data set [11] can be described thus: Clearance in dog at 0.2 mg/kg, iv. Format: ADME, organism-based, Canis lupus familiaris. Also noted: dose 0.2 mg/kg, route intravenous. The following applies: in vivo.

On to `CCOc1cc([C@@H](Nc2ccc3c(N)nccc3c2)C(=O)NS(=O)(=O)c2ccccc2)ccc1OC(C)C`, for which the bioavailability in data set [1] was 3.5%; in data set [2], below 1%.
For the molecule `CCOc1ccc(F)c([C@@H](Nc2ccc3c(N)nccc3c2)C(=O)N2CCC[C@@H]2c2cc(NC(=O)OC)ccc2S(=O)(=O)C(C)C)c1`, the clearance was determined as 1.56 L/h/kg in [3] and 2.46 L/h/kg in data set [6]. The results for the half-life in data set [4] and in [7] were 2.2 h and 4.9 h, respectively. The Vd was 4.2 L/kg in [5] and 5.6 L/kg in data set [8]. Moreover, the bioavailability turned out to be 45% in data set [1] and 7.9% in data set [2].
For the molecule `CCS(=O)(=O)c1ccccc1[C@H]1[C@@H](C(=O)O)CCN1C(=O)[C@H](Nc1ccc2c(N)nccc2c1)c1ccc(F)c(OC)c1`, the half-life in [9] is 1.1 h. Further, the Vd in data set [10] is 0.65 L/kg. In data set [11], this molecule had a clearance of 0.84 L/h/kg.
For `CCOc1cc([C@@H](Nc2ccc3c(N)nccc3c2)C(=O)NCc2ccccc2)ccc1OC(C)C`, the bioavailability stood at 45% in data set [1] and 31% in data set [2].
